# “And” between values parts separate entries of the source, which are not always exact repeats. Equal values may be shown once. The source made the active and inactive calls. The rule behind the calls is not given here.
# Legend:
# Rattus norvegicus [1] = test: Effective dose for drug discrimination effect in rat (ip); assay type: functional
# Outline: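 Cocaine-trained rat drug discrimination, FR10, 10-min sessions. Compound in 0.5% methyl cellulose given ip 15 min before session, usually to 7-8 rats per dose. Doses were raised from ≤20% to ≥80% cocaine-lever choice, capped at 30 mg/kg, >50% loss of pressing, or side effects.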
# Mus musculus [2] = test: Percent change in locomotor activity in mice at 3 mg/kg i.p. in 2 h.; assay type: functional; conditions: route intraperitoneal
# Outline: (§1)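 Mice habituated 1/2 h to photocell activity chambers, then injected ip with compound homogenized in 0.5% methyl cellulose (10 mL/kg); vehicle controls; N = 5 or 6 per dose. Photobeam interruptions recorded in 10-min bins for 4 h, grouped into 1-h bins; one-way ANOVA with Newman-Keuls post hoc test (p < 0.05).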
# Rattus norvegicus [3] = test: Drug discrimination effect of compound in rats, expressed as percent of rats choosing the cocaine lever at dose 0.17 mg/kg (ip); assay type: functional
# Mus musculus [4] = test: Percent change from vehicle in locomotor activity in mice at 0.3 mg/kg (ip) in 3 h; assay type: functional
# Mus musculus [5] = test: Percent change in locomotor activity in mice at 3 mg/kg i.p. in 3 h.; assay type: functional; conditions: route intraperitoneal; outline: as §1
# [6] = target: T1, Norepinephrine transporter (Rattus norvegicus, UniProt Q9WTR4); test: Inhibition of norepinephrine transporter (NET) determined using [3H]nisoxetine radioligand.
# Outline: (§2)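 Competition binding at the NET with 0.5 nM [3H]nisoxetine (final concentration). Other procedures follow earlier published methods.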
# Mus musculus [7] = test: Percent change in locomotor activity in mice at 1 mg/kg i.p. in 2 h.; assay type: functional; conditions: route intraperitoneal; outline: as §1
# Mus musculus [8] = species: Mus musculus; test: Effective dose for locomotor activity in mice in the peak hour.; assay type: functional
# Rattus norvegicus [9] = test: Drug discrimination effect of compound in rats, expressed as percent of rats choosing the cocaine lever at dose 0.1 mg/kg (ip); assay type: functional
# [10] = target: T2, Sodium-dependent serotonin transporter (Rattus norvegicus, UniProt P31652); test: Binding affinity towards serotonin transporter 5-HTT was determined using [3H]paroxetine radioligand.
# Outline: (§3)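 Competition binding at the 5-HTT with 0.2 nM [3H]paroxetine (final concentration). Other procedures follow earlier published methods.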
# Mus musculus [11] = test: Percent change in locomotor activity in mice at 1 mg/kg i.p. in 4 h.; assay type: functional; conditions: route intraperitoneal; outline: as §1
# Mus musculus [12] = test: Percent change in locomotor activity in mice at 3 mg/kg i.p. in 4 h.; assay type: functional; conditions: route intraperitoneal; outline: as §1
# Mus musculus [13] = species: Mus musculus; test: Hour 1 ratio to cocaine was determined for locomotor activity in mice; assay type: functional
# [14] = target: Sodium-dependent dopamine transporter (Rattus norvegicus, UniProt P23977); test: Inhibitory concentration required to inhibit dopamine transporter DAT was determined by using [3H]WIN-35428 radioligand
# Outline: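 Competition binding at the DAT with 0.5 nM [3H]WIN35,428 (final concentration). Other procedures follow earlier published methods.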
# Mus musculus [15] = test: Percent change from vehicle in locomotor activity in mice at 0.3 mg/kg (ip) in 2 h; assay type: functional
# Mus musculus [16] = test: Percent change in locomotor activity in mice at 3 mg/kg i.p. in 1 h.; assay type: functional; conditions: route intraperitoneal; outline: as §1
# Mus musculus [17] = test: Percent change from vehicle in locomotor activity in mice at 0.3 mg/kg (ip) in 4 h; assay type: functional
# Rattus norvegicus [18] = test: Drug discrimination effect of compound in rats, expressed as percent of rats choosing the cocaine lever at dose 0.3 mg/kg (ip); assay type: functional
# Mus musculus [19] = test: Percent change from vehicle in locomotor activity in mice at 0.3 mg/kg (ip) in 1 h; assay type: functional
# Mus musculus [20] = test: Percent change in locomotor activity in mice at 1 mg/kg i.p. in 1 h.; assay type: functional; conditions: route intraperitoneal
# [21] = target: T1, Norepinephrine transporter; test: Binding affinity towards norepinephrine transporter was determined using [3H]nisoxetine radioligand.; outline: as §2
# Mus musculus [22] = test: Percent change locomotor activity in mice at 1 mg/kg i.p. in 3 h.; assay type: functional; conditions: route intraperitoneal; outline: as §1
# [23] = target: T2, Sodium-dependent serotonin transporter; test: Inhibitory concentration required to inhibit serotonin transporter 5-HTT was determined by using [3H]paroxetine radioligand; outline: as §3
# Mus musculus [24] = test: Percent change from vehicle in locomotor activity in mice at 0.1 mg/kg (ip) in 1 h; assay type: functional
# Mus musculus [25] = test: Percent change from vehicle in locomotor activity in mice at 0.1 mg/kg (ip) in 4 h; assay type: functional
# Mus musculus [26] = test: Percent change from vehicle in locomotor activity in mice at 0.1 mg/kg (ip) in 2 h; assay type: functional
# Mus musculus [27] = test: Percent change from vehicle in locomotor activity in mice at 0.1 mg/kg (ip) in 3 h; assay type: functional
# Rattus norvegicus [28] = test: Drug discrimination effect of compound in rats, expressed as percent of rats choosing the cocaine lever at dose 0.56 mg/kg (ip); assay type: functional
# Rattus norvegicus [29] = test: Drug discrimination effect of compound in rats, expressed as percent of rats choosing the cocaine lever at dose 1 mg/kg (ip); assay type: functional
# Mus musculus [30] = test: Percent change from vehicle in locomotor activity in mice at 30 mg/kg (ip) in 1 h; assay type: functional
# Mus musculus [31] = test: Percent change from vehicle in locomotor activity in mice at 30 mg/kg (ip) in 3 h; assay type: functional
# Mus musculus [32] = test: Percent change from vehicle in locomotor activity in mice at 10 mg/kg (ip) in 1 h; assay type: functional
# Mus musculus [33] = test: Percent change from vehicle in locomotor activity in mice at 10 mg/kg (ip) in 3 h; assay type: functional
# Mus musculus [34] = test: Percent change from vehicle in locomotor activity in mice at 10 mg/kg (ip) in 4 h; assay type: functional
# Mus musculus [35] = test: Percent change from vehicle in locomotor activity in mice at 30 mg/kg (ip) in 2 h; assay type: functional
# Rattus norvegicus [36] = test: Drug discrimination effect of compound in rats, expressed as percent of rats choosing the cocaine lever at dose 30 mg/kg (ip); assay type: functional
# Rattus norvegicus [37] = test: Drug discrimination effect of compound in rats, expressed as percent of rats choosing the cocaine lever at dose 3 mg/kg (ip); assay type: functional
# Mus musculus [38] = species: Mus musculus; test: Effective dose was evaluated for locomotor activity in mice in the peak hour; No stimulation; assay type: functional, organism-based
# Mus musculus [39] = test: Percent change from vehicle in locomotor activity in mice at 10 mg/kg (ip) in 2 h; assay type: functional
# Mus musculus [40] = test: Percent change from vehicle in locomotor activity in mice at 30 mg/kg (ip) in 4 h; assay type: functional
# Rattus norvegicus [41] = test: Drug discrimination effect of compound in rats, expressed as percent of rats choosing the cocaine lever at dose 10 mg/kg (ip); assay type: functional
# Sodium-dependent dopamine transporter, sequence (P23977 whole entry): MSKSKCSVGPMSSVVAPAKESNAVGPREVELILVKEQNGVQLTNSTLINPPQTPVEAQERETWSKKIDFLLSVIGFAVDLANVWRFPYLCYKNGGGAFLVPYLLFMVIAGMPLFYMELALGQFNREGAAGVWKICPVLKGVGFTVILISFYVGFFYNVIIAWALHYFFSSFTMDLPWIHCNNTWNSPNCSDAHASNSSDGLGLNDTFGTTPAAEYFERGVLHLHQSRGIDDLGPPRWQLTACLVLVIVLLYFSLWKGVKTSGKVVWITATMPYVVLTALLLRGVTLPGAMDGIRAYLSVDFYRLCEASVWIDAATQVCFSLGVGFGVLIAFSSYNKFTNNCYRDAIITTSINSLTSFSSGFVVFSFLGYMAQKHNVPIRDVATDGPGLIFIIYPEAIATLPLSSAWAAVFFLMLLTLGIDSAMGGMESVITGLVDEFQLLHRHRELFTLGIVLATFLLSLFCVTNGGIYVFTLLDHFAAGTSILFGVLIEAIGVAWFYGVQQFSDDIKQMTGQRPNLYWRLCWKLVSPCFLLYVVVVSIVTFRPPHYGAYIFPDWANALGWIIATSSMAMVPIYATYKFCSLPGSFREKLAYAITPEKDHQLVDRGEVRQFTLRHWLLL
# T2 sequence (P31652 whole entry): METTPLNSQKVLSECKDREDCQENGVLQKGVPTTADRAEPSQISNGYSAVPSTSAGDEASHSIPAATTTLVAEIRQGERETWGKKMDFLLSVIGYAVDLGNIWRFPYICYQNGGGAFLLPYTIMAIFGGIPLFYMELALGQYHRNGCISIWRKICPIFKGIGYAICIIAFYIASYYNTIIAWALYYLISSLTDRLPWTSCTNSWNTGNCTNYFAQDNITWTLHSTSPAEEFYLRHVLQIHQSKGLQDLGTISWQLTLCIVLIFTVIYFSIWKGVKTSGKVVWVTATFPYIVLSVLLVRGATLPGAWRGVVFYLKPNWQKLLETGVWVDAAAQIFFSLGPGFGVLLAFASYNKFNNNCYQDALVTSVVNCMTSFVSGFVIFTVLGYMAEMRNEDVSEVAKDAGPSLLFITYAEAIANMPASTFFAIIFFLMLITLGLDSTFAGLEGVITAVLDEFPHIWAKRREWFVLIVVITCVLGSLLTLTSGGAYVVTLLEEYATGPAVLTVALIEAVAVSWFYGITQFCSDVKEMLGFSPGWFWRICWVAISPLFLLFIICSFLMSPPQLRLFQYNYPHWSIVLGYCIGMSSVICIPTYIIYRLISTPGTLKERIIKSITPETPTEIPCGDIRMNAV
# T1 sequence (Q9WTR4 whole entry): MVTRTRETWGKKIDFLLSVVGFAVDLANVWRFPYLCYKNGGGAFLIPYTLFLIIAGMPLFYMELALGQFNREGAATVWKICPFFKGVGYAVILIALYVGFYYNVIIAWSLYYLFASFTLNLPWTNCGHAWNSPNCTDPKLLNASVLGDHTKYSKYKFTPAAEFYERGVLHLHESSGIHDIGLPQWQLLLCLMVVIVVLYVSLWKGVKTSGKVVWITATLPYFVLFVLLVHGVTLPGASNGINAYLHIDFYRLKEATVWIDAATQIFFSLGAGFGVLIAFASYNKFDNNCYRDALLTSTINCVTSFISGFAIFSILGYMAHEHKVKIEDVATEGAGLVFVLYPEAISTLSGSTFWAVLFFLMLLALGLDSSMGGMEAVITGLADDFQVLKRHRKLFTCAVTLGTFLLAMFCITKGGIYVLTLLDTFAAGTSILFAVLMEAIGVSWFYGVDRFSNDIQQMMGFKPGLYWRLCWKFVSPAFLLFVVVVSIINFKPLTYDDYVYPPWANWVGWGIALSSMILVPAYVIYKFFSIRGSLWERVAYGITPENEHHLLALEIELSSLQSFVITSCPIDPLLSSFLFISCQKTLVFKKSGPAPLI
structure (smiles),measurement,setting,value
Cc1ccc(C2CC3CCC(C2c2cc(C)no2)N3C)cc1 (stereo unspecified),ED50,Rattus norvegicus [1],0.28 mg/kg
same,Change,Mus musculus [2],552%
same,Drug discrimination effect,Rattus norvegicus [3],0%
same,Change,Mus musculus [4],75%
same,Change,Mus musculus [5],986%
same,IC50,[6],254 nM
same,Change,Mus musculus [7],413%
same,ED50,Mus musculus [8],1.1 mg/kg
same,Drug discrimination effect,Rattus norvegicus [9],13%
same,Ki,[10],348 nM
same,Change,Mus musculus [11],78%
same,Change,Mus musculus [12],221%
same,Ratio,Mus musculus [13],1.1
same,IC50,[14],0.93 nM
same,Change,Mus musculus [15],156%
same,Change,Mus musculus [16],478%
same,Change,Mus musculus [17],48%
same,Drug discrimination effect,Rattus norvegicus [18],83%
same,Change,Mus musculus [19],140%
same,Change,Mus musculus [20],341%
same,Ki,[21],153 nM
same,Change,Mus musculus [22],392%
Cc1cc(C2C(c3ccc(Cl)cc3)CC3CCC2N3C)on1 (stereo unspecified),ED50,Rattus norvegicus [1],0.21 mg/kg
same,Drug discrimination effect,Rattus norvegicus [3],25%
same,Change,Mus musculus [4],735%
same,IC50,[6],181 nM
same,IC50,[23],572 nM
same,Change,Mus musculus [7],434%
same,ED50,Mus musculus [8],0.2 mg/kg
same,Drug discrimination effect,Rattus norvegicus [9],0%
same,Ki,[10],52 nM
same,Change,Mus musculus [11],981%
same,Ratio,Mus musculus [13],1.2
same,IC50,[14],0.59 nM
same,Change,Mus musculus [24],48%
same,Change,Mus musculus [25],-23%
same,Change,Mus musculus [26],92%
same,Change,Mus musculus [15],526%
same,Change,Mus musculus [17],392%
same,Drug discrimination effect,Rattus norvegicus [18],88%
same,Change,Mus musculus [27],38%
same,Change,Mus musculus [19],354%
same,Change,Mus musculus [20],543%
same,Ki,[21],109 nM
same,Change,Mus musculus [22],926%
CCc1cc(C2C(c3ccc(Cl)cc3)CC3CCC2N3C)on1 (stereo unspecified),ED50,Rattus norvegicus [1],0.48 mg/kg
same,Change,Mus musculus [4],224%
same,Drug discrimination effect,Rattus norvegicus [28],75%
same,IC50,[6],120 nM
same,IC50,[23],3090 nM
same,Change,Mus musculus [7],1900%
same,ED50,Mus musculus [8],0.4 mg/kg
same,Drug discrimination effect,Rattus norvegicus [29],71%
same,Ki,[10],281 nM
same,Change,Mus musculus [11],778%
same,Ratio,Mus musculus [13],2.1
same,IC50,[14],0.5 nM
same,Change,Mus musculus [24],82%
same,Change,Mus musculus [25],103%
same,Change,Mus musculus [26],224%
same,Change,Mus musculus [15],505%
same,Change,Mus musculus [17],208%
same,Drug discrimination effect,Rattus norvegicus [18],0%
same,Change,Mus musculus [27],184%
same,Change,Mus musculus [19],284%
same,Change,Mus musculus [20],954%
same,Ki,[21],72 nM
same,Change,Mus musculus [22],1708%
Cc1ccc(C2CC3CCC(C2c2cc(-c4ccc(Cl)cc4)no2)N3C)cc1 (stereo unspecified),Change,Mus musculus [30],-26%
same,Change,Mus musculus [2],39%
same,Change,Mus musculus [31],79%
same,Change,Mus musculus [4],-58%
same,Change,Mus musculus [32],-1%
same,Change,Mus musculus [5],7%
same,IC50,[6],6980 nM
same,IC50,[23],> 100000 nM
same,Change,Mus musculus [33],-45%
same,Change,Mus musculus [34],-20%
same,Change,Mus musculus [35],38%
same,Drug discrimination effect,Rattus norvegicus [36],0%
same,Drug discrimination effect,Rattus norvegicus [29],0%
same,Change,Mus musculus [11]; 1 mg/kg,24% and 27%
same,Change,Mus musculus [12],-1%
same,IC50,[14],8.74 nM
same,Drug discrimination effect,Rattus norvegicus [37],13%
same,ED50,Mus musculus [38],inactive
same,Change,Mus musculus [39],-3%
same,Change,Mus musculus [15],-20%
same,Change,Mus musculus [40],52%
same,Change,Mus musculus [16],30%
same,Change,Mus musculus [17],45%
same,Change,Mus musculus [19],-35%
same,Drug discrimination effect,Rattus norvegicus [41],0%
same,Change,Mus musculus [20],5%
same,Ki,[21],3990 nM
same,Change,Mus musculus [22],33%

# Reference: ChEMBL document CHEMBL1148376, “Synthesis, monoamine transporter binding properties, and behavioral pharmacology of a series of 3beta-(substituted phenyl)-2beta-(3'-substituted isoxazol-5-yl)tropanes” (J Med Chem, 2004)
